Format in all cases: ADME
The nature of data set [1]: Drug metabolism assessed as Clostridium perfringens azoreductase-mediated reduction within 4 hrs by HPLC analysis.
A short description of data set [2]: Prodrug conversion assessed as Clostridium perfringens azoreductase-mediated disproportionation to parent amine by HPLC analysis.
The nature of data set [3]: Drug metabolism assessed as Clostridium perfringens azoreductase-mediated hydrazine intermediate formation by LCMS analysis. In outline:
(§1)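 Azo substrate incubated in Clostridium perfringens culture. Samples taken at 0 h and 6 h and analysed by LCMS, resolving parent azo isomer peaks from the hydrazine intermediate peak.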

The nature of data set [4]: Drug metabolism assessed as Clostridium perfringens azoreductase-mediated reoxidation of hydrazine intermediate to parent azo compound by LCMS analysis. Summed up: as §1
A short description of data set [5]: Drug metabolism assessed as Clostridium perfringens azoreductase-mediated reoxidation of hydrazine intermediate to parent azo compound at 6 hrs by LCMS analysis. Summed up: as §1
A further data set relates to azoreductase. Kind of data set: Drug metabolism assessed as Clostridium perfringens azoreductase-mediated reduction at 6 hrs by HPLC analysis. Conditions: read-out: Drug metabolism; call rule not given here. In outline:
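Azo substrates incubated with Clostridium perfringens culture and sampled over time to 6 h. Parent loss and product formation followed by reverse-phase HPLC with PDA UV detection, with the azo chromophore absorbing at 300–400 nm.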

The nature of data set [6]: Drug metabolism assessed as Clostridium perfringens-mediated hydrazine intermediate formation at 6 hrs by LCMS analysis. In outline: as §1
The nature of data set [7]: Drug metabolism assessed as Clostridium perfringens azoreductase-mediated dihydroquinolone derivative formation by HPLC analysis.
A short description of data set [8]: Prodrug conversion assessed as Clostridium perfringens azoreductase-mediated prednisolone formation by HPLC analysis.

As for `O=C(O)c1ccc(/N=N/c2ccc(O)cc2)cc1`, the Drug metabolism result in data set [1] and in data set [2] was “Active” in each case.
Consider `N#Cc1ccc(/N=N/c2ccc(O)cc2)cc1`, for which the Drug metabolism result in data set [1] and in [2] was “Active” in each case.
On to `CN(C)c1ccc(/N=N/c2ccccc2C(=O)O)cc1`, for which the Drug metabolism entry in [1] and in data set [2] was “Active” in each case.
`O=[N+]([O-])c1ccc(/N=N/c2ccc(O)cc2)cc1`: the Drug metabolism result in data set [1] and in data set [2] was “Active” in each case.
Take `O=C(O)c1cccc(/N=N/c2ccccc2)c1`: the Drug metabolism result in data set [3] and in data set [4] was “Active” throughout.
With `C[C@]12C=CC(=O)C=C1CC[C@@H]1[C@@H]2[C@@H](O)C[C@@]2(C)[C@H]1CC[C@]2(O)C(=O)COC(=O)CCc1ccccc1/N=N/c1ccc(C(=O)O)cc1`, the Drug metabolism result in [5] is recorded as “Active”; in [6], “Active”; in [7], “Not Active”; in [8], “Not Active”. Moreover, the metabolised at 6 h in the data set on azoreductase is 55%.
Regarding `Oc1ccc(/N=N/c2ccc(Br)cc2)cc1`, the Drug metabolism result in [1] and in [2] was “Active” each time.
On to `O=C(O)CCc1ccccc1/N=N/c1ccc(C(=O)O)cc1`, for which the Drug metabolism entry in data set [8] is “Not Active”.
With `FC(F)(F)c1ccc(/N=N/c2ccccc2)cc1`, the Drug metabolism result is “Active” in [3], “Not Active” in data set [4] and “Active” in data set [2].
As for `O=C(O)c1ccc(/N=N/c2ccccc2)cc1`, the Drug metabolism entry in [3] and in [4] was “Active” in each case.
`N#Cc1ccc(/N=N/c2ccccc2)cc1`: the Drug metabolism entry in data set [3] and in data set [4] was “Active” in each case.
`O=C(O)CCc1ccccc1/N=N/c1ccc(C(=O)NCC(=O)O)cc1`: in [8], the Drug metabolism result is “Not Active”.
For the compound `CN(C)c1ccc(/N=N/c2ccccc2)cc1` [DIMETHYL YELLOW], the Drug metabolism result in data set [1] and in data set [2] was “Active” in each case.
`Brc1ccc(/N=N/c2ccccc2)cc1`: the Drug metabolism entry in data set [3] and in data set [4] was “Active” each time.

These data come from ChEMBL document CHEMBL2202976, “Structure requirements for anaerobe processing of azo compounds: implications for prodrug design” (Bioorg Med Chem Lett, 2012).
